Measurements: ChEMBL document CHEMBL3804766, “Discovery of Dual Inhibitors for Wild Type and D816V Mutant of c-KIT Kinase through Virtual and Biochemical Screening of Natural Products” (J Nat Prod, 2016)

Assays:
[1] = target: T1, Mast/stem cell growth factor receptor Kit (Homo sapiens, UniProt P10721); assay: Inhibition of wild type c-KIT (unknown origin) expressed in T7-phage infected Escherichia coli BL21 assessed as remaining activity at 100 uM incubated for 1 hr with shaking by qPCR method relative to control
T1 sequence (P10721 whole entry): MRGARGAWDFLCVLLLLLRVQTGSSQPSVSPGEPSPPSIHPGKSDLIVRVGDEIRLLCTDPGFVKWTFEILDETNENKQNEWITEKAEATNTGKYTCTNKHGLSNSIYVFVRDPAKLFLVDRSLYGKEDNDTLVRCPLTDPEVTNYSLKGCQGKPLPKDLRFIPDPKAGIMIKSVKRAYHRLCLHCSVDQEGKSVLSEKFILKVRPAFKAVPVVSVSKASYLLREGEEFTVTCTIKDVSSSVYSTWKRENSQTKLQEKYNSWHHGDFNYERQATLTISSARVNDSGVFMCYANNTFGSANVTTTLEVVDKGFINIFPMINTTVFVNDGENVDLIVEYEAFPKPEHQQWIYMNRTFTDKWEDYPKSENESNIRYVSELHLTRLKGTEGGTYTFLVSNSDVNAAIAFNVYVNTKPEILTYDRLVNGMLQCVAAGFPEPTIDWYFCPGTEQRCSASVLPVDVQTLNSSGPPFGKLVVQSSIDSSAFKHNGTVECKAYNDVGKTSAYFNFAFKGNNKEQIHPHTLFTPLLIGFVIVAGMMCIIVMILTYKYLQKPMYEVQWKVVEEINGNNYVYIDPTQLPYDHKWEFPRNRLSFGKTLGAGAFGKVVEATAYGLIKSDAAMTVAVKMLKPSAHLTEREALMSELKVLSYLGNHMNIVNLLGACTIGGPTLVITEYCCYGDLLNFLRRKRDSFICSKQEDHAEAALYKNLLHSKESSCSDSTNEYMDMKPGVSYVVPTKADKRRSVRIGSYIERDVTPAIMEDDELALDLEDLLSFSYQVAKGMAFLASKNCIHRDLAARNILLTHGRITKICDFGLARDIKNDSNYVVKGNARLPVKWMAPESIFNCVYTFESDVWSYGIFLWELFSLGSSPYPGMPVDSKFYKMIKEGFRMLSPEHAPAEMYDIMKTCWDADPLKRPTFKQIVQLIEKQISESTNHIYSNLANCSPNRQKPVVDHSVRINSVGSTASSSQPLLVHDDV
Outline: (§1)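 Competition binding assay run at a single 100 μM concentration, added from 40× DMSO stocks. Tagged kinase was combined with immobilized biotinylated ligand on streptavidin magnetic beads in SeaBlock/0.17× PBS/0.05% Tween 20/6 mM DTT for 1 h at RT with shaking. Beads were washed, then eluted with 0.5 μM free ligand for 30 min. Eluted kinase was quantified by qPCR as percent of control.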

[2] = test system: Mast/stem cell growth factor receptor Kit (Homo sapiens), P10721 [D816V]; assay: Inhibition of c-KIT D816V mutant (unknown origin) expressed in HEK293 cells assessed as remaining activity at 100 uM incubated for 1 hr with shaking by qPCR method relative to control; format: cell-based; outline: as §1
Mast/stem cell growth factor receptor Kit (Homo sapiens), P10721 [D816V], sequence (P10721 whole entry D816V, the tested form may be a part): as the sequence (P10721 whole entry) above, with D816V counted along it

[3] = target: T1, Mast/stem cell growth factor receptor Kit; assay: Inhibition of wild type His-tagged c-KIT (544 to 976 amino acids) (unknown origin) expressed in insect cells using poly[Glu:Tyr] (4:1) as substrate preincubated for 20 mins followed by [33P-gamma]ATP addition and subsequent inhibition for 2 hrs by radiometric assay
Outline: (§2)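 Compounds were serially diluted in DMSO and preincubated with enzyme for 20 min at RT. Final ATP was 1 μM. Reaction ran 2 h at RT, read by filter binding. Percent activity was taken relative to DMSO, and IC50 came from curve fitting.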

[4] = target: Mast/stem cell growth factor receptor Kit (Homo sapiens, UniProt P10721, D816V); assay: Inhibition of N-terminal GST-His-tagged c-KIT (544 to 976 amino acids) D816V mutant (unknown origin) expressed in Sf9 insect cells using poly[Glu:Tyr] (4:1) as substrate preincubated for 20 mins followed by [33P-gamma]ATP addition and subsequent inhibition for 2 hrs by radiometric assay; outline: as §2
Mast/stem cell growth factor receptor Kit (Homo sapiens, UniProt P10721, D816V), sequence (P10721 26-976 D816V limits assumed): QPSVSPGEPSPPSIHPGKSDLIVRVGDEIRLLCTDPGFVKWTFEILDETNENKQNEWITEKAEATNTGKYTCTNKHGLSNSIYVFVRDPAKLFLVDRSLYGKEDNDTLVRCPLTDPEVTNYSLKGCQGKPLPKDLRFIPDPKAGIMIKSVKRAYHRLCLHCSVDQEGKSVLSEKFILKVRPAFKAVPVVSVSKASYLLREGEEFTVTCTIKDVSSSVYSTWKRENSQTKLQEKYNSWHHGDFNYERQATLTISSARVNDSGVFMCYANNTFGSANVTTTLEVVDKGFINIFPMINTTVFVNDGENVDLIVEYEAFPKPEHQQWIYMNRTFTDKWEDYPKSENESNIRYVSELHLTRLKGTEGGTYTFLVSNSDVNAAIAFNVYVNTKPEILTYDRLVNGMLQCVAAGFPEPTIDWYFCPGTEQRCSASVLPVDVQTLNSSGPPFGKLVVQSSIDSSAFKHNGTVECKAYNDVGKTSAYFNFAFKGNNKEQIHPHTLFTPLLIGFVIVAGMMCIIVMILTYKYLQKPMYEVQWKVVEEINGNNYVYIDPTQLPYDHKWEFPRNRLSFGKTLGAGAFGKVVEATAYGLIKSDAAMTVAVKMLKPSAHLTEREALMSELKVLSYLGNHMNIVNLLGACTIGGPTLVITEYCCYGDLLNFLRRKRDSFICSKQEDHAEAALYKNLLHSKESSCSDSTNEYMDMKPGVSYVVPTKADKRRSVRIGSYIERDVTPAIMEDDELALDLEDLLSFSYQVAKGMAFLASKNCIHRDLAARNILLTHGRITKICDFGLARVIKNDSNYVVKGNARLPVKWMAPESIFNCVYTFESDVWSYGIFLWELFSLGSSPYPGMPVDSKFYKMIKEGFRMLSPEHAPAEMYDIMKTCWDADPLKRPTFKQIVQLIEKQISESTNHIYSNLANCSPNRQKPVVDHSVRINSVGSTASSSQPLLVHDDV

Homo sapiens = species: Homo sapiens; assay: Selectivity ratio of IC50 for wild type His-tagged c-KIT (544 to 976 amino acids) (unknown origin) to IC50 for N-terminal GST-His-tagged c-KIT (544 to 976 amino acids) D816V mutant (unknown origin)

Compound	Kinase binding remaining, % of control [1] [%]	Activity [2] [%]	IC50 [3] [nM]	IC50 [4] [nM]	Ratio IC50 (Homo sapiens)
COc1c(O)c(O)c2oc(-c3ccccc3)cc(=O)c2c1OC	1	0	7800	500	
COc1ccc(/C=C2\Oc3cc(O)ccc3C2=O)cc1	0	15	15600	1400	> 10
COc1ccc(-c2cc(=O)c3c(O)c(OC)c(O)cc3o2)cc1 [PECTOLINARIGENIN]	0	3	1500	600	
O=C1c2c(O)cc(O)cc2O[C@H](c2ccc(O)c(O)c2)[C@H]1O	12	15			
